High-throughput results: PubChem, several laboratories
Rows were chosen to be rich in hits. Some 2.7% of all compounds tested hit in one or more screens of this group.
MC4R barr agon = MC4R agonists recruiting beta-arrestin, primary screen, cell-based, luminescence, agonist arm of biased-ligand search; activation, % at 8.9 µM; U2OS MC4R beta-arrestin complementation; percent of melanotan II response, DMSO zero; AID 540308, 2011; Melanocortin receptor 4 (Homo sapiens), P32245; actives 0.98% (n = 360,000);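 active = activation above a per-plate cutoff, the mean activation of sample wells on that plate plus 3 SD, cut at about 8% in these data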
PG9 binder = binders of HIV-1 gp120 antibody PG9, primary screen, biochemical, TR-FRET; inhibition, % at 6.7 µM; AID 624416, 2012; TR-FRET gp120-PG9 antibody binding; HIV-1 gp120 / PG9 antibody interaction; actives 0.43% (n = 360,000); in the data active = inhibition above about 8.5%
Rev-erbA mod = modulators of Rev-erb alpha DNA binding, primary screen, biochemical, FITC-DNA, fluorescence polarization, uHTS; Nuclear receptor subfamily 1 group D member 1 (Homo sapiens), P20393; Rev-erbα–FITC-DNA binding, 90 min; activity, % at 10 µM; actives 0.79% (n = 370,000); AID 1259318, 2017;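 active = activity above about 14%, limit read from the data; passing the limit was not always enough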;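 note: 0% = DMSO wells with 35 nM protein and 100% = DMSO wells with 750 nM protein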
MC4R antagonist = MC4R antagonists of cAMP signaling, primary screen, cell-based, TR-FRET, antagonist arm of biased-ligand search. MC4R-expressing cells, MTII-stimulated cAMP, LANCE TR-FRET. actives 0.48% (n = 360,000). inhibition, % at 6.5 µM. AID 540295, 2011. Melanocortin receptor 4 (Homo sapiens), P32245;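 active = inhibition above its plate's cutoff, the mean of tested wells on that plate plus 3 SD, cut at about 29% in these data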;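 note: 0% = Melanotan II alone and 100% = Melanotan II plus saturating MCL0020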
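Test system: U2OS cells stably expressing human melanocortin 4 receptor (MC4R); also added: Melanotan II challenge; compound: 6.5 µM single dose; timing: 30-min compound preincubation, 1-h Melanotan II challenge, 1-h detection, room temperature; signal: Eu-cAMP/anti-cAMP TR-FRET, emission 671 nm; repeats: one well per compound, no replicates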
NR2E3 ag-1 = inhibitors of NR2E3-RetCOR corepressor binding, primary screen, NR2E3 agonist project, biochemical, TR-FRET, GST-NR2E3, biotin-RetCOR; Photoreceptor-specific nuclear receptor (Homo sapiens), Q9Y5X4; actives 0.12% (n = 320,000); 1536-well; AID 2300, 2010; inhibition of corepressor binding, % at 4.78 µM;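 active = percent inhibition above the cutoff of mean plus 3 SD of all tested compounds, set per screening campaign, cut at about 20% in these data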;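 note: 0% = DMSO wells and 100% = biotin wells as full block of FRET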
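Assay system: NR2E3–RetCOR corepressor complex. Quantity: 1.35 nM GST-NR2E3. Buffer or medium: pH 7.5 Tris-based buffer. Reagent: biotinylated RetCOR corepressor at 7 nM final. Schedule: 5 h at 4 °C. Detection: TR-FRET, emission read at 617 and 671 nm. Replicates: one well per compound, singlicate testing.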
NR2E3 ag-2 = NR2E3 agonists in two-hybrid cells, primary screen, cell-based, luminescence, CHO-S, Gal4-NCOR/VP16-NR2E3; Photoreceptor-specific nuclear receptor (Homo sapiens), Q9Y5X4; luciferase; inhibition of corepressor binding, % at 3.98 µM; actives 0.35% (n = 360,000); AID 602229, 2012;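 active = inhibition above the mean of all tested compounds plus 3 SD, cut at about 70% in these data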;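 note: 0% = DMSO with NR2E3 transfected cells and 100% = cells lacking NR2E3 construct; higher means lower luciferase signal from less NR2E3 corepressor binding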
MC4R barr conf = MC4R beta-arrestin agonists, retest, confirmation, cell-based, luminescence, U2OS; U2OS MC4R beta-arrestin recruitment; scaled DMSO 0%, Melanotan II 100%; AID 602192, 2012; activation, % at 8.9 µM; actives 31% (n = 2,400); shares compounds with MC4R barr agon;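 active = mean activation across replicates above the hit cutoff set in the earlier primary screen, cut at about 8% in these data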
MOR DOR agonist = agonists of MOR-DOR heterodimerization, counter-screen for MC4R biased agonist project, cell-based, luminescence. shares compounds with MC4R barr agon. U2OS PathHunter beta-arrestin, beta-gal luminescence; percent of deltorphin B response, DMSO zero. activation, % at 9.2 µM. actives 5.8% (n = 2,400). AID 602194, 2012;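 active = mean activation across replicates exceeds the hit threshold derived in the earlier primary screen, cut at about 18% in these data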;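 note: 100% = deltorphin B at 0.9 µM final and 0% = DMSO alone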
Target sequence (P35372 whole entry, looked up): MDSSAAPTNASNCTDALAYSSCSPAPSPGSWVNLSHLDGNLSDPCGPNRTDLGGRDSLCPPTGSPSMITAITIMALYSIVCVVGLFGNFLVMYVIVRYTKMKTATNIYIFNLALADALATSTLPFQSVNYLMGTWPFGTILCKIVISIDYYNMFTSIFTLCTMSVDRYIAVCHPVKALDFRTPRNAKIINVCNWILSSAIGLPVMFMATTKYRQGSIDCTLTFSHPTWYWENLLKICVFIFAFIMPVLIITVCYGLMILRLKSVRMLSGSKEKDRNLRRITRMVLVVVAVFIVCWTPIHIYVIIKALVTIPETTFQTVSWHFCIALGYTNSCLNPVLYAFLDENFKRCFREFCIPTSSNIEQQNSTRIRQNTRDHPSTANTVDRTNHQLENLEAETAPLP
Target sequence (P41143 whole entry, looked up): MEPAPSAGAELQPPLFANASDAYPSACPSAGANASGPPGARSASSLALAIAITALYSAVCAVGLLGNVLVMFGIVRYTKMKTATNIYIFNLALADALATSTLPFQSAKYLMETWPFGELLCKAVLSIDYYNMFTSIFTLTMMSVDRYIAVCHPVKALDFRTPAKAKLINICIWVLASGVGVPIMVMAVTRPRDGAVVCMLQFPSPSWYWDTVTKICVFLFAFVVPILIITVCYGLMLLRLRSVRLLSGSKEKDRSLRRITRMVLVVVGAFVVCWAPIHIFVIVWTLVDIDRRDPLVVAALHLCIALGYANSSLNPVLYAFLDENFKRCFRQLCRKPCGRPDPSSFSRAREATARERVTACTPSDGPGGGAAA
Active calls of the source: *.

COC(=O)C1CCN(C(=O)Cc2ccccc2OC)CC1 was read as MC4R barr agon -1, PG9 binder -4, Rev-erbA mod 0, MC4R antagonist 0, NR2E3 ag-1 -2 and NR2E3 ag-2 -15.
`CSc1ccc(/C=C/C(=O)OCC(=O)c2ccc[nH]2)cc1` gave MC4R barr agon 22*, PG9 binder -1, Rev-erbA mod 0, MC4R antagonist 5, NR2E3 ag-1 -1, NR2E3 ag-2 -19, MC4R barr conf -1 and MOR DOR agonist 6.
For COc1ccccc1OC(C)C(=O)Nc1nc(-c2ccc(S(=O)(=O)N3CCOCC3)cc2)cs1 (centres undefined) the results were MC4R barr agon -1, PG9 binder -1, Rev-erbA mod 5, MC4R antagonist 0, NR2E3 ag-1 0 and NR2E3 ag-2 11.
For COc1cccc(CNC(=O)C2CCN(S(=O)(=O)c3ccc4c(c3)CC(C)N4C(=O)C3CC3)CC2)c1 (centres undefined) the results were MC4R barr agon 2, PG9 binder -1, Rev-erbA mod 1, MC4R antagonist 2, NR2E3 ag-1 1 and NR2E3 ag-2 1.
Screening CCOc1ccc2nc(NC(=S)NCc3ccccc3)sc2c1 returned MC4R barr agon 18*, PG9 binder -3, Rev-erbA mod 1, MC4R antagonist -12, NR2E3 ag-1 -7, NR2E3 ag-2 -8, MC4R barr conf 4 and MOR DOR agonist 2.
Screening O=C(Nc1cnn(Cc2ccc(Cl)cc2Cl)c1)c1cc(-c2cccs2)on1 returned MC4R barr agon 21*, PG9 binder -3, Rev-erbA mod -4, MC4R antagonist -1, NR2E3 ag-1 2, NR2E3 ag-2 -15, MC4R barr conf 2 and MOR DOR agonist 4.
O=C(C1CCN(S(=O)(=O)c2cccnc2)CC1)N1CCN(c2ccccc2Cl)CC1 was read as MC4R barr agon -1, PG9 binder 0, Rev-erbA mod 1, MC4R antagonist 3, NR2E3 ag-1 2 and NR2E3 ag-2 -10.
`COc1cc(CN(C)C)cc(C=O)c1O` gave MC4R barr agon 2, MC4R antagonist 2, NR2E3 ag-1 -4 and NR2E3 ag-2 -8.
For COC(=O)c1oc2ccc(Br)cc2c1NC(=O)c1ccccc1 the results were MC4R barr agon 30*, PG9 binder -1, Rev-erbA mod 10, MC4R antagonist -9, NR2E3 ag-1 -1, NR2E3 ag-2 -11, MC4R barr conf 16* and MOR DOR agonist 4.
Screening O=C(COC(=O)c1cc2ccccc2cc1O)Nc1ccccc1F returned MC4R barr agon 13*, PG9 binder 0, Rev-erbA mod -3, MC4R antagonist 1, NR2E3 ag-2 -25, MC4R barr conf 2 and MOR DOR agonist 3.
Screening Cc1ccc(Oc2cc([N+](=O)[O-])cc3c2C(=O)Nc2ccccc2O3)cc1 returned MC4R barr agon 14*, PG9 binder 3, Rev-erbA mod -5, MC4R antagonist 7, NR2E3 ag-1 2, NR2E3 ag-2 19, MC4R barr conf 2 and MOR DOR agonist 8.
